Test results: ChEMBL document CHEMBL4265908, “Structure-activity and structure-property relationships of novel Nrf2 activators with a 1,2,4-oxadiazole core and their therapeutic effects on acetaminophen (APAP)-induced acute liver injury” (Eur J Med Chem, 2018)
Active and inactive are the calls of the source. The rule behind the calls is not given here.

Tests used:
Mus musculus [1] = test: In vivo activation of Nrf2 in APAP-induced liver injury in C57BL/6 mouse assessed as increase in Nrf2 protein expression level at 10 to 100 mg/kg, ip administered for 7 consecutive days followed by APAP challenge 1 hr post last compound dose and measured after 24 hrs by Western blot analysis; format: functional, organism-based
Outline: (§1)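 Female C57BL/6 mice (20–25 g, n = 10/group) received 10, 50 or 100 mg/kg/day ip in saline for 7 days. One hour after the last dose they received APAP 300 mg/kg in saline. Killed 24 h later. Serum ALT/AST by kit. Liver homogenates (pH 7.0 phosphate) used for GSH (A420, μmol/g protein), GST (A412, U/mg protein) and SOD. Liver also analyzed by western blot (β-actin normalized), qRT-PCR (GAPDH normalized) and H&E.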

L02 = test: Hepatoprotective activity against APAP-induced cell injury in human LO2 cells assessed as increase in cell viability pretreated for 24 hrs followed by APAP treatment measured after 24 hrs by MTT assay; format: functional, cell-based
Outline: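 LO2 cells plated for 12 h and pretreated for 24 h with 5, 10 or 20 μM compound. One arm was first transfected with 50 nM Nrf2 siRNA before receiving 20 μM compound. Medium then replaced with medium containing 8 mM APAP for 24 h. Viability by MTT at A570. Mean ± SD of three experiments.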

[2] = target: T1, Nuclear factor erythroid 2-related factor 2 (Homo sapiens) (UniProt Q16236); test: Activation of Nrf2 in human LO2 cells cotreated with Nrf2 siRNA assessed as increase in Nrf2 mRNA expression level at 20 uM by qRT-PCR analysis; format: cell-based
T1 sequence (whole entry): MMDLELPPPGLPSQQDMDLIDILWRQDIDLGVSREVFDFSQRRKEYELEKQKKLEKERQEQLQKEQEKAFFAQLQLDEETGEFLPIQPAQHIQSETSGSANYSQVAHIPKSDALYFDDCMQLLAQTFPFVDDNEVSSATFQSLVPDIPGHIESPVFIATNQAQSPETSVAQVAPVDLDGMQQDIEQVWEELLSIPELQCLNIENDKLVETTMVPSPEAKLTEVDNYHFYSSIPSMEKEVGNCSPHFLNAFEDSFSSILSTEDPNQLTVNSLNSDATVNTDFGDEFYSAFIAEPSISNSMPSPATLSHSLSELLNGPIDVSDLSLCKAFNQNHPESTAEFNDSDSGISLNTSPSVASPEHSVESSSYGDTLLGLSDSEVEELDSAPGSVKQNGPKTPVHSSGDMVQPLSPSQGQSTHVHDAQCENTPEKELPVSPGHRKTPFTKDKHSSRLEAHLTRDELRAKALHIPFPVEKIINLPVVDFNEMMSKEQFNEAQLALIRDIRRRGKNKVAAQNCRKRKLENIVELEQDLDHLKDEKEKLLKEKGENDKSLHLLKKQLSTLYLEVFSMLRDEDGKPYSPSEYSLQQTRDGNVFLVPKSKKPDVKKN
Outline: (§2)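 LO2 cells plated at 7 × 10^5 per 60 mm dish and transfected with 50 nM Nrf2 siRNA (scrambled siRNA as control). After 24 h, fresh medium was added and cells grown a further 48 h. Then 20 μM compound for 12 h. Nrf2, NQO1, GCLM and HO-1 mRNA measured by qRT-PCR, normalized to GAPDH, as fold over control.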

Mus musculus [3] = test: Hepatoprotective activity against APAP-induced liver injury in C57BL/6 mouse assessed as increase in SOD levels administered ip for 7 consecutive days followed by APAP challenge 1 hr post last compound dose and measured after 24 hrs by NBT assay; format: functional, organism-based; outline: as §1
Mus musculus [4] = test: In vivo activation of Nrf2 in APAP-induced liver injury in C57BL/6 mouse assessed as increase in Nrf2 mRNA expression level administered ip for 7 consecutive days followed by APAP challenge 1 hr post last compound dose and measured after 24 hrs by qRT-PCR analysis; format: functional, organism-based; outline: as §1
HepG2 = test: Cytotoxicity against human HepG2 cells at 80 uM after 24 hrs by MTT assay; format: cell-based; settings: hepg2, 24 h
Mus musculus [5] = test: Hepatoprotective activity against APAP-induced liver injury in C57BL/6 mouse assessed as increase in GSH levels administered ip for 7 consecutive days followed by APAP challenge 1 hr post last compound dose and measured after 24 hrs; format: functional, organism-based; outline: as §1
[6] = target: T1, Nuclear factor erythroid 2-related factor 2 (Homo sapiens); test: Activation of Nrf2 in human HepG2-ARE-C8 cells assessed as induction of ARE-mediated luciferase activity at 80 uM after 24 hrs by luciferase reporter gene assay relative to control; format: cell-based
Outline: (§3)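 HepG2-ARE-C8 cells stably carrying ARE-luciferase, grown in DMEM with 10% FBS at 37 °C and 5% CO2. Seeded at 5 × 10^4 cells/well, left overnight, then given compound diluted from a 10 mM DMSO stock for 24 h. Cells lysed and luciferase read as RLU. Inductivity = (RLUtest − RLUblank)/(RLUcontrol − RLUblank), with DMSO as control. Mean ± SEM of three experiments.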

[7] = target: T1, Nuclear factor erythroid 2-related factor 2 (Homo sapiens); test: Activation of Nrf2 in human HepG2-ARE-C8 cells assessed as induction of ARE-mediated luciferase activity at 1 uM after 24 hrs by luciferase reporter gene assay relative to control; format: cell-based; outline: as §3
[8] = Lipophilicity, log D of the compound at pH 7.4 by potentiometric titration method; format: physicochemical; settings: buffer
Outline: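 Intrinsic aqueous solubility and logD at pH 7.4 determined by Avdeef-Bucher potentiometric titration on a pION Gemini Profiler.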

Mus musculus [9] = test: Hepatoprotective activity against APAP-induced liver injury in C57BL/6 mouse assessed as decrease in APAP-induced cell necrosis administered ip for 7 consecutive days followed by APAP challenge 1 hr post last compound dose and measured after 24 hrs by hematoxylin/eosin staining based assay; format: functional, organism-based; outline: as §1
[10] = target: T1, Nuclear factor erythroid 2-related factor 2 (Homo sapiens); test: Activation of Nrf2 in human HepG2-ARE-C8 cells assessed as induction of ARE-mediated luciferase activity at 0.1 uM after 24 hrs by luciferase reporter gene assay relative to control; format: cell-based; outline: as §3
[11] = target: T1, Nuclear factor erythroid 2-related factor 2 (Homo sapiens); test: Activation of Nrf2 in human LO2 cells assessed as increase in Nrf2 mRNA expression level by qRT-PCR analysis; format: cell-based
Outline: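 LO2 cells in DMEM with 10% FBS were exposed to 0, 2.5, 5, 10, 20 or 40 μM compound for 12 h. Transcripts measured by qRT-PCR: 40 cycles of 95 °C for 5 s and 60 °C for 30 s. Normalized to GAPDH and expressed as fold over the untreated control. Mean ± SD, n = 3.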

[12] = target: T1, Nuclear factor erythroid 2-related factor 2 (Homo sapiens); test: Activation of Nrf2 in human HepG2-ARE-C8 cells assessed as induction of ARE-mediated luciferase activity at 0.01 uM after 24 hrs by luciferase reporter gene assay relative to control; format: cell-based; outline: as §3
[13] = target: T1, Nuclear factor erythroid 2-related factor 2 (Homo sapiens); test: Activation of Nrf2 in human HepG2-ARE-C8 cells assessed as induction of ARE-mediated luciferase activity at 40 uM after 24 hrs by luciferase reporter gene assay relative to control; format: cell-based; outline: as §3
Mus musculus [14] = test: Hepatoprotective activity against APAP-induced liver injury in C57BL/6 mouse assessed as reduction in serum ALT levels administered ip for 7 consecutive days followed by APAP challenge 1 hr post last compound dose and measured after 24 hrs; format: functional, organism-based; outline: as §1
[15] = target: T1, Nuclear factor erythroid 2-related factor 2 (Homo sapiens); test: Activation of Nrf2 in human LO2 cells cotreated with Nrf2 siRNA assessed as increase in GCLM mRNA expression level at 20 uM by qRT-PCR analysis; format: cell-based; outline: as §2

Activity [2]: Active
Activity [6]: 59.5
Activity [7]: 16.1
logD [8]: 3.07
Activity [10]: 3.46
Activity [11]: Dose-dependent effect
Activity [12]: 2.75
Activity [13]: 48.7
Activity [15]: Active
SMILES: Cc1ccc(-c2noc(-c3ccc(F)c(F)c3)n2)cn1
Activity (Mus musculus [1]): Active
Activity (L02): Dose-dependent effect
Activity (Mus musculus [3]): Dose-dependent effect
Activity (Mus musculus [4]): Dose-dependent effect
Activity (HepG2): Non-Toxic
Activity (Mus musculus [5]): Dose-dependent effect
Activity (Mus musculus [9]): Dose-dependent effect
Activity (Mus musculus [14]): Dose-dependent effect
